Here are results for one compound from ChEMBL document CHEMBL1152432, “2-Arylamino-4-amino-5-aroylthiazoles. "One-pot" synthesis and biological evaluation of a new class of inhibitors of tubulin polymerization” (J Med Chem, 2009).

Usually IC50 stands for the point on the concentration scale where inhibition reaches its midpoint. Higher therefore signals a need for much substance. The inhibition is the change of the read-out against control, counted positive when it falls. Higher therefore signals strong suppression.

The structures appear in SMILES notation.

One assay relates to L1210. In words: Antiproliferative activity against mouse L1210 cells after 2 days by coulter counter method. Format: functional, cell-based. The note with it: L1210, 48 h. Put shortly:
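Cells seeded at 300,000-500,000 cells/mL, mixed 1:1 with compound dilutions and incubated 2 days at 37 °C. Cell number counted by Coulter counter. IC50 is the concentration giving 50% inhibition of proliferation, taken from dose-response curves. Mean ± SE of at least three independent experiments.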

A further assay concerns FM3A. The assay is described as follows: Antiproliferative activity against mouse FM3A cells after 2 days by coulter counter method. Type of assay: functional, cell-based. The note with it: 48 h. Put shortly: (§1)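 Cells seeded at 300,000-500,000 cells/mL, mixed 1:1 with compound dilutions and incubated 2 days at 37 °C. Cell number counted by Coulter counter. Mean ± SE of at least three independent experiments.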

The subject of a further assay is MOLT-4. The assay is described as follows: Antiproliferative activity against human MOLT4 cells after 2 days by coulter counter method. Format: functional, cell-based. Conditions: MOLT-4, 48 h. Put shortly:
as §1

The next assay concerns CCRF-CEM. The assay is described as follows: Antiproliferative activity against human CEM cells after 2 days by coulter counter method. Format: functional, cell-based. The note with it: 48 h. The method in brief:
as §1

The subject of assay [1] is HeLa. The assay is described as follows: Antiproliferative activity against human HeLa cells after 2 days by coulter counter method. Format: functional, cell-based. Conditions: 48 h. Put shortly:
as §1

Assay [2] in a line: Inhibition of bovine brain tubulin polymerization by turbidimetry. On the set-up: species or system Bos taurus. The method in brief:
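Purified bovine brain tubulin (10 μM) preincubated with varying compound concentrations in glutamate buffer at 30 °C, then chilled to 0 °C. GTP added, mixtures warmed to 30 °C in a recording spectrophotometer and assembly followed turbidimetrically.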

For the next assay, the species on record is Bos taurus. In words: Displacement of [3H]colchicine from bovine brain tubulin at 1 uM. The method in brief:
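Reaction mixtures held 1 μM bovine brain tubulin, 5 μM [3H]colchicine and 1 μM test compound. Inhibition of radiolabelled colchicine binding to tubulin was measured.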

The test system of assay [3] is HeLa. The assay is described as follows: Cell cycle arrest in human HeLa cells assessed as accumulation at G1 phase at 30 nM after 24 hrs uisng propidium iodide staining by flow cytometry. Format: functional. Put shortly:
(§2)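 Exponentially growing HeLa cells (5×10^5) treated 24 h. Floating and trypsinized cells pooled, fixed in ice-cold 70% ethanol, lysed with RNaseA buffer and stained with propidium iodide. DNA histograms acquired by flow cytometry. Percentages of G1, S and G2/M phases calculated on living cells, with the sub-G1 peak also scored.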
Background: Flow cytometry measures light scatter and fluorescence of single cells or particles in a stream.

In assay [4] the test system is HeLa. The assay is described as follows: Cell cycle arrest in human HeLa cells assessed as accumulation at S phase at 30 nM after 24 hrs uisng propidium iodide staining by flow cytometry. Format: functional. The method in brief:
as §2

The subject of assay [5] is HeLa. In words: Cell cycle arrest in human HeLa cells assessed as accumulation at G2/M phase at 30 nM after 24 hrs uisng propidium iodide staining by flow cytometry. Format: functional. Put shortly: as §2
For assay [6], the system named is HeLa. The assay is described as follows: Cell cycle arrest in human HeLa cells assessed as accumulation at subG1 phase at 30 nM after 24 hrs uisng propidium iodide staining by flow cytometry. Type of assay: functional. Put shortly: as §2
Assay [7] has as its system HeLa. In words: Induction of apoptosis in human HeLa cells assessed as appearance of hypodiploid cells after 24 hrs using propidium iodide staining by flow cytometry. Type of assay: functional, cell-based. Put shortly:
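HeLa cells (5×10^5, exponential growth) exposed to a range of concentrations for 24 h, then ethanol-fixed (70%, ice-cold), RNaseA-treated and propidium iodide-stained for flow cytometry. Apoptotic fraction taken as the cells forming a sub-G1 peak.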

`COc1cc(C(=O)c2sc(Nc3ccc(C)cc3)nc2N)cc(OC)c1OC`: the IC50 in the assay with L1210 was found to be 0.031 µM; with FM3A, 0.015 µM; with MOLT-4 it was 0.021 µM; in the assay on CCRF-CEM it was 0.041 µM; with HeLa [1] it was 0.086 µM; in [2], 0.72 µM. The same compound yielded an inhibition in the assay listed under Bos taurus of 87%. The Activity in the assay with HeLa [3] is 32.1%; in the assay with HeLa [4] it was 17.4%; in the assay with HeLa [5], 50.5%; in the assay on HeLa [6] it was 18.9%; in the assay with HeLa [7] it was “Dose-dependent effect”.
